Test results: ChEMBL document CHEMBL3351381, “Synthesis, structure-activity relationship studies, and antibacterial evaluation of 4-chromanones and chalcones, as well as olympicin A and derivatives” (J Med Chem, 2014)
In brackets after ≈: the same amount, converted by molar mass. Activity calls are given as the source filed them. The rule behind the calls is not given here.

What was measured:
Escherichia coli [1] = assay: Antimicrobial activity against tolC-deficient Escherichia coli by microbroth dilution method; type: functional
Escherichia coli [2] = assay: Antimicrobial activity against Escherichia coli K-12 by microbroth dilution method; type: functional
Staphylococcus aureus [3] = assay: Antimicrobial activity against methicillin-resistant Staphylococcus aureus NRS 70 by microbroth dilution method; type: functional
[4] = test system: Mycobacterium tuberculosis; assay: Antimicrobial activity against Mycobacterium tuberculosis H37Rv by microbroth dilution method; type: functional
Staphylococcus aureus [5] = assay: Disruption of membrane potential in Staphylococcus aureus Newman assessed as […] using DiOC2(3) probe by fluorescence assay; type: functional
Outline: (§1)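 S. aureus Newman grown to OD600nm ≈ 0.3 in Mueller–Hinton II, stained with DiOC2(3) and run on flow cytometry; red/green fluorescence ratio gives membrane potential. CCCP positive control, vancomycin negative control.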

Vero = assay: Cytotoxicity against african green monkey Vero cells assessed as reduction in cell viability by MTT assay; type: cell-based; details: Chlorocebus sabaeus
Outline: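 Vero kidney epithelial cells (ATCC CCL-81) in DMEM/10% FBS, trypsinized, seeded near 10% confluence, left overnight to adhere; medium swapped for DMEM/FBS with 2-fold serial compound dilutions.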

[6] = Inhibition of purified recombinant Escherichia coli topoisomerase 1 assessed as relaxation of supercoiled plasmid DNA after 30 mins by electrophoretic analysis
[7] = Inhibition of Escherichia coli topoisomerase 4 assessed as inhibition of decatenation of catenated kinetoplast DNA after 30 mins by electrophoretic analysis
Staphylococcus aureus [8] = assay: Disruption of membrane potential in Staphylococcus aureus Newman assessed as […] at 4 times MIC using DiOC2(3) probe by fluorescence assay; type: functional; outline: as §1
[9] = Solubility of the compound in DMEM/FBS medium; type: physicochemical
Outline: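 Solubility limit estimated from 2-fold serial dilutions in DMEM with 5% FBS kept overnight at 37 °C; highest concentration with no visible precipitate taken.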

Staphylococcus aureus [10] = assay: Bacteriostatic activity against Staphylococcus aureus Newman assessed as log reduction in bacterial cell count at 4 times MIC up to 24 hrs by time-kill assay relative to control; type: functional
Staphylococcus aureus [11] = assay: Antimicrobial activity against methicillin-sensitive Staphylococcus aureus ATCC 29213 by microbroth dilution method; type: functional
Klebsiella pneumoniae = assay: Antimicrobial activity against Klebsiella pneumoniae ATCC 33495 at >200 ug/ml by microbroth dilution method; type: functional
Enterococcus faecalis = assay: Antimicrobial activity against Enterococcus faecalis ATCC 33186 by microbroth dilution method; type: functional
DNA gyrase = DNA gyrase (Escherichia coli, UniProt P0AES4+P0AES6); assay: Inhibition of Escherichia coli DNA gyrase assessed as supercoiled plasmid DNA formation after 30 mins by electrophoretic analysis; type: protein-complex assay
[12] = Selectivity index, ratio of CC50 for african green monkey Vero cells to IC50 for methicillin-resistant Staphylococcus aureus NRS 70; type: functional
Outline: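 Vero kidney epithelial cells were grown in DMEM/10% FBS, trypsinized, seeded at about 10% confluence and left overnight to adhere. They were then exposed to 2-fold serial compound dilutions in DMEM/FBS, and viability was read by MTT after overnight solubilization. SI = cytotoxic IC50 divided by MIC against MRSA.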

Pseudomonas aeruginosa = assay: Antimicrobial activity against Pseudomonas aeruginosa PAO1 at >200 ug/ml by microbroth dilution method; type: functional
Staphylococcus aureus [13] = assay: Antimicrobial activity against Staphylococcus aureus Newman; type: functional
Staphylococcus aureus [14] = assay: Bactericidal activity against Staphylococcus aureus Newman assessed as log reduction in bacterial cell count at 4 times MIC at 6 hrs by time-kill assay relative to control; type: functional
Staphylococcus aureus [15] = assay: Bactericidal activity against Staphylococcus aureus Newman assessed as log reduction in bacterial cell count at 4 times MIC up to 24 hrs by time-kill assay relative to control; type: functional
Staphylococcus aureus [16] = assay: Bactericidal activity against Staphylococcus aureus Newman assessed as log reduction in bacterial cell count at MIC up to 24 hrs by time-kill assay relative to control; type: functional

Structure (SMILES)	MIC (Escherichia coli [1]) [µg/mL]	MIC (Escherichia coli [2]) [µg/mL]	MIC (Staphylococcus aureus [3]) [µg/mL]	MIC [4] [µg/mL]	Activity (Staphylococcus aureus [5])	IC50 (Vero) [µg/mL]	IC50 [6] [µM]	IC50 [7] [µM]	Activity (Staphylococcus aureus [8])	solubility [9] [µg/mL]	MIC (Staphylococcus aureus [11]) [µg/mL]	MIC (Klebsiella pneumoniae) [µg/mL]	MIC (Enterococcus faecalis) [µg/mL]	Selectivity Index [12]	MIC (Pseudomonas aeruginosa) [µg/mL]	MIC (Staphylococcus aureus [13]) [µg/mL]	further results
O=C(/C=C/c1ccc(N2CCCCC2)cc1)c1ccc(O)cc1O	12.5 (≈ 38.7 µM)	> 200	3.13 (≈ 9.68 µM)	100 (≈ 309 µM)	Dose-dependent effect	16.7 (≈ 51.6 µM)	> 500	500	Active	100 (≈ 309 µM)	3.13 (≈ 9.68 µM)	> 200	25 (≈ 77.3 µM)	5.3	> 200	–	LCK (Staphylococcus aureus [10]): <=3; IC50 (DNA gyrase): > 1000 µM
CN[C@H](CC(C)C)C(=O)N[C@H]1C(=O)N[C@@H](CC(N)=O)C(=O)N[C@H]2C(=O)N[C@H]3C(=O)N[C@H](C(=O)N[C@H](C(=O)O)c4cc(O)cc(O)c4-c4cc3ccc4O)[C@H](O)c3ccc(c(Cl)c3)Oc3cc2cc(c3O[C@@H]2O[C@H](CO)[C@@H](O)[C@H](O)[C@H]2O[C@H]2C[C@](C)(N)[C@H](O)[C@H](C)O2)Oc2ccc(cc2Cl)[C@H]1O [VANCOMYCIN]	100 (≈ 69 µM)	100 (≈ 69 µM)	< 0.2	–	–	–	–	–	inactive	–	0.39 (≈ 0.269 µM)	> 200	0.78 (≈ 0.538 µM)	–	> 200	0.8 (≈ 0.552 µM)	–
N#CC(C#N)=NNc1cccc(Cl)c1 [CARBONYL CYANIDE M-CHLOROPHENYLHYDRAZONE]	–	–	–	–	–	–	–	–	–	–	–	–	–	–	–	6.25 (≈ 30.5 µM)	–
C=CCOc1ccccc1/C=C/C(=O)c1ccc(O)cc1O	3.13 (≈ 10.6 µM)	> 200	0.39 (≈ 1.32 µM)	200 (≈ 675 µM)	–	21.2 (≈ 71.5 µM)	> 500	250	–	> 200	6.25 (≈ 21.1 µM)	> 200	12.5 (≈ 42.2 µM)	54.4	> 200	–	LCK (Staphylococcus aureus [14]): 6
CC1(C)C2CC=C(/C=C/C(=O)c3ccc(O)cc3O)C1C2 (centres undefined)	1.56 (≈ 5.49 µM)	> 200	1.56 (≈ 5.49 µM)	100 (≈ 352 µM)	Dose-dependent effect	6.9 (≈ 24.3 µM)	> 500	60	Active	> 200	1.56 (≈ 5.49 µM)	> 200	3.13 (≈ 11 µM)	4.4	> 200	1.56 (≈ 5.49 µM)	LCK (Staphylococcus aureus [15]): >6; LCK (Staphylococcus aureus [16]): 3
